Mcl-1 Bim block: inhibitors of Bim-Mcl-1 interaction, human; Q07820; Bead-based flow cytometry, Bim peptide-Mcl-1 binding; inhibition, % at 10 µM; actives 0.1% (n = 190,000); AID 1009; in the data active means inhibition above about 40%;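 further: 0% = no compound tracer wells and 100% = peptide blocker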
Target sequence (Q07820 whole entry, looked up): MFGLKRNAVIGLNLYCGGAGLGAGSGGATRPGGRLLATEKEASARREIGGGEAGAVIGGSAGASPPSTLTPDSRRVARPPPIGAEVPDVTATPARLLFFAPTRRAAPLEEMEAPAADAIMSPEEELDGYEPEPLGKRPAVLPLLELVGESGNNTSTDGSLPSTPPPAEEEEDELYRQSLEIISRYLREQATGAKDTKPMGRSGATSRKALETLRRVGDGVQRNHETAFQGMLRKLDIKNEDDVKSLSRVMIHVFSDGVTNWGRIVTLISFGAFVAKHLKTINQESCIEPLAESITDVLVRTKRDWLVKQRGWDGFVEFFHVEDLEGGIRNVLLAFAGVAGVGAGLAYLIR
Mcl1-Bid inh: disrupts binding of human Mcl-1 to Bid peptide. Q07820. TR-FRET Mcl-1/Bid-Dy647 peptide binding, 1536-well. inhibition, % at 21.7 µM. actives 0.97% (n = 220,000). AID 1021;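 active means compounds that cut the binding signal by more than half at the single screening dose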;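 further: His-tagged Mcl-1 with europium anti-His antibody binding Bid BH3 peptide; 0% = Mcl-1 plus peptide wells and 100% = peptide-only wells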
Biofilm kill mix: mixture kills Candida albicans biofilm cells; C. albicans biofilm persisters + clotrimazole, fluorescence viability; primary screen in compound mixtures of four per well; inhibition, % at 7.6 µM; actives 0.02% (n = 120,000); AID 1242;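 active means inhibition above 30.3% in the primary screen of four-compound pools, then above 30% when the compound was retested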;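 further: compounds exposed to preformed 24 h biofilms for 48 h; 0% = untreated biofilm control and 100% = clotrimazole plus chlorhexidine kill blank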
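Incubation: 24 h biofilm formation, then 48 h compound exposure, 37 °C | Material: C. albicans biofilms | Buffer or medium: RPMI/MOPS medium, pH 7.0 | Measured by: 2-h Alamar Blue fluorescence, 535/590 nm excitation/emission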
Calpain2 inh: inhibitors of pig calpain II; inhibition, % at 16 µM; AID 1236; purified calpain II, fluorogenic peptide substrate, 30 min; actives 0.37% (n = 220,000);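 active means inhibition above about 50%, limit read from the data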
Arbovirus inh: blocks arbovirus infection | AID 1251 | actives 0.37% (n = 200,000) | inhibition, % at 10 µM | arbovirus infection cell-based antiviral screen; in the data active means inhibition above about 30%
Mcl1 Noxa PPI: Mcl-1/Noxa interaction inhibition. actives 1.5% (n = 220,000). AID 1022. TR-FRET Mcl-1/Noxa peptide binding, 2 h. Q07820. inhibition, % at 21.7 µM;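 active means compounds that cut the protein-peptide binding signal by more than 50% relative to plate controls in a single-dose test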;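 further: His-tagged Mcl-1 with rhodamine Noxa BH3 peptide and terbium anti-His antibody; 0% = Mcl-1 plus Noxa peptide wells and 100% = peptide-only wells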
* = called active by the depositor; i = inactive; · = no result shown. Hits are enriched below; roughly 2.8% of the tested compounds scored in any of these assays.

SMILES	Mcl-1 Bim block	Mcl1-Bid inh	Biofilm kill mix	Calpain2 inh	Arbovirus inh	Mcl1 Noxa PPI
O=C(COC(=O)CNC(=O)c1sc2ccccc2c1Cl)Nc1c(Cl)cc(Cl)cc1Cl	-3	-6	11	28	1	1
O=C1NC(=Nc2ccc(O)cc2)S/C1=C\C=C\c1ccco1	·	-20	23	-15	·	60*
O=C(O)c1ccc(CSc2nnc(-c3cccnc3)n2-c2ccc(Br)cc2)cc1	-5	-52	2	-22	2	5
COC(=O)C1=C(C)N(C)C(=O)NC1c1cc2c(cc1[N+](=O)[O-])OCO2 (stereo not drawn)	0	-23	10	-73	-3	52*
Cn1cccc1C(=O)NC(=O)COC(=O)CNC(=O)CNC(=O)c1ccc(Cl)cc1Cl	2	4	-7	-11	1	37
COc1ccc(N=c2oc3cc(O)ccc3cc2C(=O)Nc2ccccn2)cc1OC	4	5	13	-118	6	53*
CCCOC(=O)c1ccc(Oc2cn[nH]c2-c2ccc(OCC)cc2O)cc1	-1	0	·	53*	-29	2
Cc1ccc(Nc2nc(-c3ccc(S(=O)(=O)N4CCOCC4)cc3)cs2)cc1Cl	-4	-3	13	60*	-35	8
c1ccc(-n2ncc3c(NCc4cccs4)ncnc32)cc1	0	2	·	64*	-16	-1
CC(C)CC(NC(=O)c1ccccc1)C(=O)OCC(=O)Nc1ccc(S(N)(=O)=O)cc1 (stereo not drawn)	14	-18	11	3	-3	-8
O=C(CCSc1ccccc1)NC(=O)COC(=O)C1CCCCC1	1	-13	-2	60*	-1	16
O=C1[C@H]2[C@@H](C(=O)N1c1cccc3ccccc13)C1(C(=O)c3ccccc3C1=O)N1CCC[C@@H]21	-6	-26	·	-62	-7	64*
CNC(=O)c1[nH]cnc1C(=O)Nc1ccc(OC)cc1	·	-13	4	13	·	-2
O=C(Nc1cccc(-c2cn3ccccc3n2)c1)c1cc2ccccc2oc1=O	2	60*	·	2	-10	59*
CN(C)S(=O)(=O)N1CCN(c2cccc(Cl)c2)CC1	9	-8	·	17	-4	55*
CC(NC(=O)C1CCC(CNS(=O)(=O)c2ccccc2)CC1)c1ccc2c(c1)OCCO2 (stereo not drawn)	-3	10	14	19	-4	7
C#CCOCCOCCOCCNc1nc(N2CCN(C(=O)[C@H](CCCCN)n3cc([C@@H](N)CO)nn3)CC2)nc(N2CCN(C(=O)[C@H](Cc3cc4ccccc4[nH]3)n3cc([C@@H](N)CC(C)C)nn3)CC2)n1	1	54*	10	-52	-5	36
O=C(Cc1cccs1)Nc1nnc(SCC(=O)NC2CCCCC2)s1	0	-13	·	-7	0	9
O=C(N/N=C\C=C\c1ccco1)c1cc(-c2ccc3ccccc3c2)n[nH]1	-4	-14	21	-68	-1	93*
O=C(O)C1OC(Oc2c(-c3ccc(O)c(O)c3)oc3cc(O)cc(O)c3c2=O)C(O)C(O)C1O (stereo not drawn)	0	2	9	6	2	53*
O=C(O)c1cnn2c(C(F)(F)F)cc(-c3ccco3)nc12	1	79*	·	-52	5	39
O=C(Cn1nc(-c2ccc3c(c2)OCCO3)ccc1=O)Nc1cccc(NC(=O)c2ccccn2)c1	-2	25	11	62*	-4	-28
Fc1ccccc1-c1nc(NCc2ccccc2)c2ccccc2n1	·	1	1	6	·	-6
CN1CCN(c2nc3c(c(=O)[nH]c(=O)n3C)n2CCSc2nnnn2-c2ccccc2)CC1	·	-86	26	-1	·	-12
N/C(=N\NC(=O)c1cccs1)c1cc2cc(Cl)ccc2oc1=O	·	-87	19	-9	·	-6
SMILES	Mcl-1 Bim block	Mcl1-Bid inh	Biofilm kill mix	Calpain2 inh	Arbovirus inh	Mcl1 Noxa PPI
COc1ccccc1N1CCN(C(=O)c2ccc3[nH]c4c(c3c2)CC(C)CC4)CC1 (stereo not drawn)	7	-25	13	-22	-18	7
O=C(CC1NCCNC1=O)Nc1cccc([N+](=O)[O-])c1 (stereo not drawn)	58*	-23	20	-12	2	15
O=[N+]([O-])c1ccc(Nc2ccc(Cl)cc2)nc1	1	10	18	34	5	26
CC(C)Cn1c(-c2csc3c2CCCC3)n[nH]c1=S	-3	-42	·	50*	11	15
C#CCOCCOCCOCCNc1nc(N2CCN(C(=O)[C@H](CCCCN)n3cc(C(N)[C@H](C)CC)nn3)CC2)nc(N2CCN(C(=O)[C@H](CCC(=O)O)n3cc(C(N)[C@H](C)CC)nn3)CC2)n1 (stereo partly drawn)	2	75*	13	-23	3	32
Cc1ccc(C(=O)c2coc3cc([N+](=O)[O-])c(O)c([N+](=O)[O-])c23)cc1	-1	13	11	-7	37*	46
CC[n+]1ccc(/C=C/c2ccc(N(C)C)cc2)c2ccccc21	-1	-125	35*	41	-25	-17
CNn1cnc2ccsc2c1=O	·	1	11	22	·	1
CC(C)(C)CC(=O)O/N=C(\N)c1ccccn1	-6	85*	9	22	6	-6
COc1ccccc1N1C(=O)C=C(Sc2nc(C)cc(C)n2)C1=O	·	-30	10	10	·	54*
O=C(CSc1nc2ncccc2[nH]1)c1ccc2c(c1)OCO2	·	2	22	-15	·	9
Nc1nc(SCC(=O)Nc2ccccc2C(F)(F)F)[nH]c(=O)c1-c1ccccc1	0	-9	10	-2	0	7
COc1cc(/C=N/NC(=O)Cc2csc(N3CCOCC3)n2)cc(OC)c1O	3	11	12	-41	7	58*
Cc1cccc(NC(=O)CN2C(=O)N/C(=C\c3ccc(-c4cccc(C(=O)O)c4)o3)C2=O)c1	·	-26	33	-64	·	15
O=C1CCCC(O)=C1N=Nc1ccc(C(=O)O)cc1	·	-48	28	-20	·	54*
C=CCNC(=S)N/N=C/c1ccc(C)c([N+](=O)[O-])c1	-3	-77	7	52*	9	14
C/C(=N/NC(=O)c1cc(-c2cccc([N+](=O)[O-])c2)n[nH]1)c1ccc(Cl)cc1	4	74*	20	68*	7	64*
CCN(CC)c1ccc(/C=N/Nc2ccccc2)c(O)c1	0	-123	·	12	-28	57*
O=S(=O)(c1ccc(Cl)cc1)n1c(Cc2ccccc2)nc2ccccc21	-1	-2	11	-7	6	18
O=C(O)CNc1nc(-c2ccccc2)nc2c1oc1ccccc12	·	-16	13	-15	·	0
Nc1ccccc1SC1CC(=O)N(Cc2ccccc2)C1=O (stereo not drawn)	0	-10	14	-7	0	-4

Source: PubChem BioAssay
